# pIC50, pKi: −log10 of the molar value. Calls of active or inactive are those of the source. The calls are words filed in the database; no cut-off is given here.
# How the values were obtained:
# [1] = Antioxidant activity assessed as ABTS free radical scavenging activity after 6 mins by spectrophotometry; format: functional
# Summary of the method: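 ABTS (7 mM in water) reacted with 2.45 mM potassium persulfate (final), held in dark at room temperature ≥18 h to form radical cation, then serially diluted. Antioxidant added, mixed by pipette bubbling; absorbance at 415 nm read 6 min after addition, equilibrated at 30 °C. Each treatment repeated three times; melatonin as comparator.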
# [2] = target: T1, Histamine H3 receptor (Homo sapiens, UniProt Q9Y5N1); test: Antagonist activity at human histamine H3 receptor expressed in HEK293 cells assessed by forskolin induced cAMP response element activation after 5 hrs by luciferase reporter gene assay; format: functional, cell-based
# [3] = target: T2, hERG (KCNH2) (Homo sapiens, UniProt Q12809); test: Inhibition of human ERG expressed in HEK293 cells assessed as membrane depolarization at 3 uM by patch-clamp method; format: cell-based; details: HEK293 cells that express hERG
# [4] = target: Histamine H1 receptor (Homo sapiens) (UniProt P35367); test: Antagonist activity at human histamine H1 receptor expressed in HEK293 cells assessed by forskolin induced cAMP response element activation after 5 hrs by luciferase reporter gene assay; format: functional, cell-based
# Summary of the method: (§1)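 Stable HEK-293 lines co-transfected with human H1, H2 or H4 receptor plus pCRE-Luc (G418 800 µg/mL selection), grown overnight to 90–95% confluence. Cells got 10 µM forskolin plus graded compound concentrations with 5 µM histamine in serum-free DMEM, 5 h at 37 °C. Read-out was firefly luciferase. Triplicate points, three separate experiments.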
# [5] = target: T1, Histamine H3 receptor; test: Displacement of […] from human histamine H3 receptor expressed in HEK293 cells after 90 to 120 mins by liquid scintillation counting; format: cell-based
# [6] = target: Histamine H2 receptor (Homo sapiens) (UniProt P25021); test: Antagonist activity at human histamine H2 receptor expressed in HEK293 cells assessed by forskolin induced cAMP response element activation after 5 hrs by luciferase reporter gene assay; format: functional, cell-based; summary of the method: as §1
# [7] = target: Histamine H4 receptor (Homo sapiens) (UniProt Q9H3N8); test: Antagonist activity at human histamine H4 receptor expressed in HEK293 cells assessed by forskolin induced cAMP response element activation after 5 hrs by luciferase reporter gene assay; format: functional, cell-based; summary of the method: as §1
# [8] = target: T2, hERG (KCNH2); test: Inhibition of human ERG expressed in HEK293 cells assessed as membrane depolarization at 100 nM by patch-clamp method; format: cell-based; details: HEK293 cells that express hERG
# T2 sequence (Q12809 whole entry): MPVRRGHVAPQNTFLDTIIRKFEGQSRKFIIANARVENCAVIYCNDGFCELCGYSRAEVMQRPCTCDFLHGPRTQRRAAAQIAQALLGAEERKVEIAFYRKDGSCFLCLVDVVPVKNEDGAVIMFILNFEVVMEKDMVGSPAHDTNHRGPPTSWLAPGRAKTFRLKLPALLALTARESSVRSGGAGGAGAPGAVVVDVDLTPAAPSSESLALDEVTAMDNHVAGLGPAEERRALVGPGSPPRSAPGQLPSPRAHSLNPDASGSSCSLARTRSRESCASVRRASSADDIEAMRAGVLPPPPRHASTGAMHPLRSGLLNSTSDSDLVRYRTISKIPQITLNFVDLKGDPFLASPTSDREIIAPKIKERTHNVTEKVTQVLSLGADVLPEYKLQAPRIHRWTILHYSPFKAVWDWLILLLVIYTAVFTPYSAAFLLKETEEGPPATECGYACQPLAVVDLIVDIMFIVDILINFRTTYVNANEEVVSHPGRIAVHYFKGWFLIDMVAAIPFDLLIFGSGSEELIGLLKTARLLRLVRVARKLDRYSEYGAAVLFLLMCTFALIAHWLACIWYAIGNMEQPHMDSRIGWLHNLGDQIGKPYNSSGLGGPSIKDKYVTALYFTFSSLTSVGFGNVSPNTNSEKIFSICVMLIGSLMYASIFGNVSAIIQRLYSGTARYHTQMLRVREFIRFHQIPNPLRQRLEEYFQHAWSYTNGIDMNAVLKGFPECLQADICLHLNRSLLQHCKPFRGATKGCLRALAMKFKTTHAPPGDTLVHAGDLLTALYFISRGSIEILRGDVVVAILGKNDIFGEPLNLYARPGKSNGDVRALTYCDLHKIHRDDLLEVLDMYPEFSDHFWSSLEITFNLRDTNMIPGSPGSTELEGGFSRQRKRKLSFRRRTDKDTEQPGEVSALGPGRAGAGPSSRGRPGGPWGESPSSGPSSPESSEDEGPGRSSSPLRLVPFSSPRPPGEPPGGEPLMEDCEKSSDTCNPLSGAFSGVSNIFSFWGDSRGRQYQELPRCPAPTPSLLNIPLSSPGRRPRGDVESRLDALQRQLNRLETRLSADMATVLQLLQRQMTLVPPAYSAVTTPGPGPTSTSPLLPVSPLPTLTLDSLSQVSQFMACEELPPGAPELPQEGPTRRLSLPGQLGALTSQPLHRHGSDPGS
# T1 sequence (Q9Y5N1 whole entry): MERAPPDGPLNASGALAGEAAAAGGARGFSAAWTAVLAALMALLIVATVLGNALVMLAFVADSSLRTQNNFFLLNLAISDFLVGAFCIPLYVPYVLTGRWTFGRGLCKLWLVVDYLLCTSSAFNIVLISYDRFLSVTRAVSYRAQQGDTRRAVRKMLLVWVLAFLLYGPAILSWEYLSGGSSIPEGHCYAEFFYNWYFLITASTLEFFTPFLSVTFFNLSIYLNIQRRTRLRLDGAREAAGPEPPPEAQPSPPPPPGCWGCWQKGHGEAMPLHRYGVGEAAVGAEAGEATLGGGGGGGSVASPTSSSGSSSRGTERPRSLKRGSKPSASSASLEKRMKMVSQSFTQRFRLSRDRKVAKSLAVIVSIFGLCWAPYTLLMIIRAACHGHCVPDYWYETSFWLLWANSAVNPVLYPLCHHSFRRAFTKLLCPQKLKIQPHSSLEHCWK
# Histamine H4 receptor (Homo sapiens), sequence (Q9H3N8 whole entry): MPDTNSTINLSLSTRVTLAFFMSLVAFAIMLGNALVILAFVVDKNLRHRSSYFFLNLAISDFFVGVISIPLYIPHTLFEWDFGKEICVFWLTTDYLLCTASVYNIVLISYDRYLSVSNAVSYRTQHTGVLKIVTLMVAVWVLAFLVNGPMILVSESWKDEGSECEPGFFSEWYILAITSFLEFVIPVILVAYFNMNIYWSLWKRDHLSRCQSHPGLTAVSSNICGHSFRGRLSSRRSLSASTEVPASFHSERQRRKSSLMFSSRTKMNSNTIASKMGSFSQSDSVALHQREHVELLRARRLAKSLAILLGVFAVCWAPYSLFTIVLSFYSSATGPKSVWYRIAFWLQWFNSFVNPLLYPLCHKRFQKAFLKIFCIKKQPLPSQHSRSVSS
# Histamine H2 receptor (Homo sapiens), sequence (P25021 whole entry): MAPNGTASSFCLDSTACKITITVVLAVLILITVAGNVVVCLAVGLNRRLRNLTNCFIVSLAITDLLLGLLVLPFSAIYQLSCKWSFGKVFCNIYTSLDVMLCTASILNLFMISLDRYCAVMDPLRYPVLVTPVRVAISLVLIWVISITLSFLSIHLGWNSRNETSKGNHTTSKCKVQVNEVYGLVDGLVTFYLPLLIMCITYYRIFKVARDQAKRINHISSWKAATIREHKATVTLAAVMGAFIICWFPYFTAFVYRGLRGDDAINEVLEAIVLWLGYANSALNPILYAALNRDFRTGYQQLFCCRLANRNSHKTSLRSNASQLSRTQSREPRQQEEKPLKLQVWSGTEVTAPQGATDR
# Histamine H1 receptor (Homo sapiens), sequence (P35367 whole entry): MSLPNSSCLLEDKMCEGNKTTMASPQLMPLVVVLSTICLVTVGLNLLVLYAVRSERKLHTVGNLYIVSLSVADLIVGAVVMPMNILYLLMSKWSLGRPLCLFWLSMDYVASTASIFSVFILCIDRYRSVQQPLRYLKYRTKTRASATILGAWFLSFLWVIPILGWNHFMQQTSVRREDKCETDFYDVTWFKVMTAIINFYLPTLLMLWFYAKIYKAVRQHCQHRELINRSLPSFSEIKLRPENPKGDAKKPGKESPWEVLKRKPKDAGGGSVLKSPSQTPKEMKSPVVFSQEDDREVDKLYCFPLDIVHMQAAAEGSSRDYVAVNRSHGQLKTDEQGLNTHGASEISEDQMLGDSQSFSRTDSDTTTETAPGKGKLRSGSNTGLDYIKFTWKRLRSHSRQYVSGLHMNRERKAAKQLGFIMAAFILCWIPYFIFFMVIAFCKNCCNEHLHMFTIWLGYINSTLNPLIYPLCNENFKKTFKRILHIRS
compound,measurement,setting,value
O=C(Cc1c[nH]c2ccccc12)Oc1ccc(CN2CCOCC2)cc1,pIC50,[1],5.27
same,pIC50,[2],6.10
same,inhibition at 3 µM,[3],12%
c1ccc2c(CCCNc3ccc(CN4CCOCC4)cc3)c[nH]c2c1,pIC50,[2],6.31
CCN(CC)Cc1ccc(OC(=O)CCc2c[nH]c3ccccc23)cc1,pIC50,[2],< 5.00
O=C(Cc1c[nH]c2ccccc12)Nc1ccc(CN2CCCCC2)cc1,pIC50,[2],5.55
O=C(CCc1c[nH]c2ccccc12)Oc1ccc(CN2CCCCC2)cc1,pIC50,[2],< 5.00
O=C(CCc1c[nH]c2ccccc12)Oc1ccc(CN2CCOCC2)cc1,pIC50,[2],< 5.00
O=C(CCc1c[nH]c2ccccc12)Nc1ccc(CN2CCCCC2)cc1,pIC50,[2],< 5.00
CCN(CC)Cc1ccc(NC(=O)CCc2c[nH]c3ccccc23)cc1,pIC50,[2],< 5.00
COc1ccc2[nH]cc(CCNC(C)=O)c2c1 [MELATONIN],pIC50,[1],5.72
O=C(Cc1c[nH]c2ccccc12)Nc1ccc(CN2CCOCC2)cc1,pIC50,[1],5.33
same,pIC50,[2],5.66
same,inhibition at 3 µM,[3],6%
CCN(CC)Cc1ccc(OC(=O)Cc2c[nH]c3ccccc23)cc1,pIC50,[2],5.34
CCN(CC)Cc1ccc(NCCc2c[nH]c3ccccc23)cc1,pIC50,[2],6.54
O=C(CCc1c[nH]c2ccccc12)Nc1ccc(CN2CCCC2)cc1,pIC50,[2],< 5.00
O=C(Oc1ccc(CN2CCCCC2)cc1)c1c[nH]c2ccccc12,pIC50,[2],5.69
O=C(CCc1c[nH]c2ccccc12)Nc1ccc(CN2CCOCC2)cc1,pIC50,[2],< 5.00
O=C(Cc1c[nH]c2ccccc12)Oc1ccc(CN2CCCC2)cc1,pIC50,[2],5.61
O=C(Nc1ccc(CN2CCCCC2)cc1)c1c[nH]c2ccccc12,pIC50,[2],5.92
c1ccc2c(CCNc3ccc(CN4CCOCC4)cc3)c[nH]c2c1,Activity,[4],inactive
same,pIC50,[1],5.52
same,pIC50,[2],7.31
same,pKi,[5],8.37
same,inhibition at 3 µM,[3],54%
same,Activity,[6],inactive
same,Activity,[7],inactive
CCN(CC)Cc1ccc(NC(=O)Cc2c[nH]c3ccccc23)cc1,pIC50,[2],5.46
c1ccc2c(CNc3ccc(CN4CCCCC4)cc3)c[nH]c2c1,pIC50,[2],6.27
c1ccc2c(CCNc3ccc(CN4CCCCC4)cc3)c[nH]c2c1,pIC50,[2],7.10
same,inhibition at 3 µM,[3],87%
c1ccc2c(CCNc3ccc(CN4CCCC4)cc3)c[nH]c2c1,pIC50,[2],6.74
same,inhibition at 3 µM,[3],73%
O=C(Cc1c[nH]c2ccccc12)Oc1ccc(CN2CCCCC2)cc1,pIC50,[2],5.98
O=C(Cc1c[nH]c2ccccc12)Nc1ccc(CN2CCCC2)cc1,pIC50,[2],5.86
O=C(CCc1c[nH]c2ccccc12)Oc1ccc(CN2CCCC2)cc1,pIC50,[2],< 5.00
COc1cc(N)c(Cl)cc1C(=O)NC1CCN(CCCOc2ccc(F)cc2)CC1OC (stereo not drawn) [CISAPRIDE],inhibition at 0.1 µM,[8],89%
